Experimental data from ChEMBL document CHEMBL1781992, “A novel monocarbonyl analogue of curcumin, (1E,4E)-1,5-bis(2,3-dimethoxyphenyl)penta-1,4-dien-3-one, induced cancer cell H460 apoptosis via activation of endoplasmic reticulum stress signaling pathway” (J Med Chem, 2011).
Active and inactive are the calls of the source. The calls are words filed in the database; no cut-off is given here.

Assays:
NCI-H460 [1] = assay: Induction of GRP78 mRNA expression in human NCI-H460 cells after 1 hrs by real time quantitative PCR analysis; format: functional, cell-based
How it was run: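 H460 cells treated across a concentration range for 1 h. GRP78 mRNA quantified by RT-qPCR, normalized to β-actin and expressed as percent of vehicle.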

NCI-H460 [2] = assay: Induction of apoptosis in human NCI-H460 cells assessed as early apoptotic cells at 10 uM after 6 hrs by annexinV-propidium iodide staining based flow cytometric analysis relative to control; format: functional
How it was run: (§1)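 H460 cells plated for 6 h, then treated with 5, 10 or 20 μM. Cells washed, trypsin-EDTA detached and resuspended in PBS, then stained with annexin V and propidium iodide plus RNase and 0.1% Triton X-100 for 30 min at 37 °C before flow cytometry. Figure legend gives 6 h incubation.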

NCI-H460 [3] = assay: Induction of GRP78 mRNA expression in human NCI-H460 cells at 5 to 20 uM after 3 hrs by real time quantitative PCR analysis; format: functional, cell-based
How it was run: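 H460 cells treated across a concentration range for 3 h. GRP78 mRNA quantified by RT-qPCR, normalized to β-actin and expressed as percent of vehicle.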

NCI-H460 [4] = assay: Induction of CHOP mRNA expression in human NCI-H460 cells after 6 hrs by real time quantitative PCR analysis; format: functional, cell-based
How it was run: (§2)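 H460 cells exposed to a concentration range for 6 or 12 h. CHOP mRNA measured by RT-PCR/qPCR and normalized to β-actin.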

NCI-H460 [5] = assay: Induction of CHOP protein expression in human NCI-H460 cells at 20 uM after 6 to 24 hrs by Western blot analysis; format: functional, cell-based
How it was run: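 H460 cells treated for 6–24 h, or across a range of concentrations. CHOP protein measured by Western blot, densitometry expressed as percent of control; Student's t test.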

NCI-H460 [6] = assay: Induction of CHOP mRNA expression in human NCI-H460 cells after 12 hrs by real time quantitative PCR analysis; format: functional, cell-based; how it was run: as §2
NCI-H460 [7] = assay: Induction of apoptosis in human NCI-H460 cells assessed as viable cells at 5 uM after 6 hrs by annexinV-propidium iodide staining based flow cytometric analysis relative to control; format: functional; settings: NCI-H460, 6 h, read-out: Activity; how it was run: as §1
Mus musculus = assay: Toxicity in ICR mouse assessed as body weight change at 400 to 800 mg/kg; format: organism-based; design: dose 400-800 mg/kg; settings: in vivo
NCI-H460 [8] = assay: Increase in p53 expression in human NCI-H460 cells at 20 uM by Western blot analysis; format: functional, cell-based; settings: TDE = time-dependent effect
How it was run: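 H460 cells exposed to 20 μM for varying times, or to a range of concentrations for 12 h. Lysates made in Tris-HCl pH 7.4/NaCl/NP40/SDS buffer with protease and phosphatase inhibitors, then probed for p53 by Western blot with chemiluminescent detection; bands quantified by densitometry.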

[9] = molecular target: Transcription factor Jun (Homo sapiens) (UniProt P05412); assay: Induction of c-Jun phosphorylation in human NCI-H460 cells at 20 uM by Western blot analysis; format: cell-based; settings: TDE = time-dependent effect
Transcription factor Jun (Homo sapiens), sequence (P05412 whole entry): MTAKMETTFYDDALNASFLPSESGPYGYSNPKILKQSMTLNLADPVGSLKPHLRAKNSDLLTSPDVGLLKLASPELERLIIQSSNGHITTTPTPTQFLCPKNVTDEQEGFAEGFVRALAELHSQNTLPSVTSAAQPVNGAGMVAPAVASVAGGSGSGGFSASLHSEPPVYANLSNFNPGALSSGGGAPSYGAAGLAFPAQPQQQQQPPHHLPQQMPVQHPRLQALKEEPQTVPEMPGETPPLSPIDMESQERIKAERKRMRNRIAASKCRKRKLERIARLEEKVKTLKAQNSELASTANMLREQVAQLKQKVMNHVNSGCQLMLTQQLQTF
How it was run: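 H460 cells in RPMI 1640 with 5% FBS, treated at 20 μM for 12 h. Lysates in Tris-HCl pH 7.4, NP40, SDS buffer with protease/phosphatase inhibitors. p-c-Jun examined by Western blot with HRP secondary and chemiluminescence, actin as equal-loading control.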

NCI-H460 [10] = assay: Induction of apoptosis in human NCI-H460 cells assessed as non-viable necrotic cells at 20 uM after 6 hrs by annexinV-propidium iodide staining based flow cytometric analysis relative to control; format: functional; how it was run: as §1
NCI-H460 [11] = assay: Induction of apoptosis in human NCI-H460 cells assessed as late apoptotic cells at 20 uM after 6 hrs by annexinV-propidium iodide staining based flow cytometric analysis relative to control; format: functional; how it was run: as §1
NCI-H460 [12] = assay: Induction of XBP-1 protein expression level in human NCI-H460 cells after 6 hrs by Western blot analysis; format: functional, cell-based
How it was run: (§3)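 H460 cells exposed to 20 μM for varying times, or to a range of concentrations for 6 h. ATF-4 and XBP-1 protein measured by Western blot with actin as loading control.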

[13] = molecular target: Transcription factor Jun (Homo sapiens) (UniProt P05412); assay: Induction of c-Jun phosphorylation in human NCI-H460 cells at 20 uM after 3 hrs by Western blot analysis; format: cell-based
How it was run: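 H460 cells cultured in RPMI 1640 with 5% heat-inactivated FBS at 37 C, 10% CO2; exposed to 20 μM for a time course. Lysed at 0 C in Tris-HCl pH 7.4 buffer with NP40, SDS, and protease/phosphatase inhibitors. Phospho-c-Jun detected by Western blot with chemiluminescence, actin as loading control; band density quantified.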

NCI-H460 [14] = assay: Induction of XBP-1 protein level in human NCI-H460 cells at 20 uM after 6 hrs by Western blot analysis
NCI-H460 [15] = assay: Induction of apoptosis in human NCI-H460 cells assessed as late apoptotic cells at 5 uM after 6 hrs by annexinV-propidium iodide staining based flow cytometric analysis relative to control; format: functional; how it was run: as §1
NCI-H460 [16] = assay: Induction of apoptosis in human NCI-H460 cells at 5 to 30 uM after 24 hrs by flow cytometric analysis; format: functional, cell-based
NCI-H460 [17] = assay: Cytotoxicity against human NCI-H460 cells assessed as reduction of cell viability at 5 to 30 uM after 24 hrs by CellTiter-Glo analysis; format: functional, cell-based
How it was run: (§4)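 H460 cells (5 × 10^3/well) seeded overnight, then given fresh medium containing compound from DMSO stock (final 5, 10, 20 μM; 2.5–30 μM in the figure) for 24 h. Viability measured with CellTiter-Glo and expressed as percent of vehicle-treated cells; Student's t test.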

NCI-H460 [18] = assay: Antitumor activity against human NCI-H460 cells xenografted in nude Balb/cA mouse assessed as decrease in tumor volume at 10 mg/kg, ip qd for 20 days measured on day 22 relative to control; format: functional; design: scale not given: the % may be the effect or the level left; settings: route intraperitoneal
How it was run: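 BALB/cA nu/nu female athymic mice bearing sc right-flank xenografts (3 × 10^6 H460 cells in PBS); once-daily ip dosing began on day 10, when tumors reached 100–300 mm3. Water-soluble liposome preparation in PBS at 10 or 50 mg/kg; controls received liposome vehicle in PBS. Volume = lw²/2; T/C read on day 22. Seven mice per group, mean ± SD; Student's t test.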

NCI-H460 [19] = assay: Induction of XBP-1 mRNA expression in human NCI-H460 cells after 3 hrs by real time quantitative PCR analysis
NCI-H460 [20] = assay: Cytotoxicity against human NCI-H460 cells after 72 hrs by MTT assay; format: functional, cell-based; settings: NCI-H460, 72 h
How it was run: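 H460 cells grown in RPMI 1640 with 5% FBS at 37 °C, 10% CO2, treated 24 h after seeding. Compounds in DMSO diluted into medium at final 100, 33.3, 11.1 and 3.7 μg/mL for 72 h. MTT (5 mg/mL in 0.9% NaCl) added for 3 h, formazan dissolved in DMSO and read at 570 nm; IC50 derived.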

NCI-H460 [21] = assay: Induction of ATF-4 protein expression level in human NCI-H460 cells after 6 hrs by Western blot analysis; format: functional, cell-based; how it was run: as §3
NCI-H460 [22] = assay: Cytotoxicity against human NCI-H460 cells assessed as reduction of cell viability at 5 to 20 uM after 24 hrs by CellTiter-Glo analysis; format: functional, cell-based; how it was run: as §4

SMILES: COc1cccc(/C=C/C(=O)/C=C/c2cccc(OC)c2OC)c1OC
- Activity (NCI-H460 [1]): Active
- Activity (NCI-H460 [2]): 22.74%
- Activity (NCI-H460 [3]): Active
- Activity (NCI-H460 [4]): Dose-dependent effect
- Activity (NCI-H460 [5]): Active
- Activity (NCI-H460 [6]): Dose-dependent effect
- viability at 5 µM (NCI-H460 [7]): 89.4%
- Activity (Mus musculus): Non-toxic
- Activity (NCI-H460 [8]): tde
- Activity [9]: tde
- Activity (NCI-H460 [10]): 1.48%
- Activity (NCI-H460 [11]): 11.56%
- Activity (NCI-H460 [12]): Dose-dependent effect
- Activity [13]: Active
- Activity (NCI-H460 [14]): Active
- Activity (NCI-H460 [15]): 2.62%
- Activity (NCI-H460 [16]): Active
- Activity (NCI-H460 [17]): Active
- Activity (NCI-H460 [18]): 75.8%
- Activity (NCI-H460 [19]): Dose-dependent effect
- IC50 (NCI-H460 [20]): 6.74 µM
- Activity (NCI-H460 [21]): Dose-dependent effect
- Activity (NCI-H460 [22]): Active
